How the values were obtained:
[1] = target: T1, 11-beta-hydroxysteroid dehydrogenase type 2 (Homo sapiens) (UniProt P80365); test: Inhibition of human recombinant 11beta-HSD2 expressed in HEK293 cells assessed as residual conversion of [1,2,6,7-3H]-cortisol to cortisone at 0.2 uM by scintillation counting; format: cell-based
T1 sequence (whole entry): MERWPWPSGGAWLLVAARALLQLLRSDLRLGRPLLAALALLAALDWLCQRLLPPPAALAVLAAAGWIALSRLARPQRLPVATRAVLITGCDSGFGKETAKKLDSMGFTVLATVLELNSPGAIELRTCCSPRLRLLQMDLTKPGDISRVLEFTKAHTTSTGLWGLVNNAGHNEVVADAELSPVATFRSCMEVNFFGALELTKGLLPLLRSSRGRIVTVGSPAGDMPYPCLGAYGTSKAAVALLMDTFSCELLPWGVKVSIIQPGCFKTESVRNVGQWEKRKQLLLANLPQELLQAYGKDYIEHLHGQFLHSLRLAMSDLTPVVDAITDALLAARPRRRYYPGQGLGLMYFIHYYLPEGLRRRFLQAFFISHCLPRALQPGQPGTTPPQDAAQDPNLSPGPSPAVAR
How it was run: (§1)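 HEK-293 cells transfected with pcDNA3 encoding human enzyme carrying C-terminal FLAG tag. Compounds diluted from DMSO stocks, used immediately, screened at final 200 nM. Reactions stopped with methanol containing 2 mM unlabeled cortisone and cortisol. Steroids separated by TLC, then scintillation counting; readout is residual substrate conversion.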

[2] = target: T2, 11-beta-hydroxysteroid dehydrogenase 1 (Homo sapiens, UniProt P28845); test: Inhibition of human recombinant 11beta-HSD1 expressed in HEK293 cells assessed as residual conversion of [1,2-3H]-cortisone to cortisol at 0.2 uM by scintillation counting; format: cell-based; how it was run: as §1
Target sequence in this assay (P28845 whole entry, looked up): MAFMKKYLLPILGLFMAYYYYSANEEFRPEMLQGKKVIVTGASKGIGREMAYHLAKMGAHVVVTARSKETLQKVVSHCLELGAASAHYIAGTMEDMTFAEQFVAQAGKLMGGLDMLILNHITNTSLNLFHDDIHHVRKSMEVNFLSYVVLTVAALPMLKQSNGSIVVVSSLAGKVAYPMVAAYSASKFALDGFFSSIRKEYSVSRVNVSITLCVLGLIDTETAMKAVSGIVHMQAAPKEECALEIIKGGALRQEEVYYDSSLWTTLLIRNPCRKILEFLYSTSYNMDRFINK

[3] = target: T3, 11-beta-hydroxysteroid dehydrogenase type 2 (Homo sapiens, UniProt P80365); test: Inhibition of human recombinant 11beta-HSD2 expressed in HEK293 cells assessed as conversion of [1,2,6,7-3H]-cortisol to cortisone by scintillation counting; format: cell-based
T3 sequence (P80365 whole entry): T1 sequence (whole entry)

[4] = target: T2, 11-beta-hydroxysteroid dehydrogenase 1; test: Inhibition of human recombinant 11beta-HSD1 expressed in HEK293 cells assessed as conversion of [1,2-3H]-cortisone to cortisol by scintillation counting; format: cell-based
Target sequence in this assay (P28845 whole entry): as the sequence (P28845 whole entry, looked up) above

[5] = Selectivity ratio of IC50 for human recombinant 11beta-HSD2 to IC50 for human recombinant 11beta-HSD1

| SMILES | Activity [1] | Activity [2] | IC50 [3] | IC50 [4] | Ratio [5] |
| --- | --- | --- | --- | --- | --- |
| CN(O)C(=O)[C@@]1(C)CC[C@]2(C)CC[C@]3(C)C(=CC(=O)[C@@H]4[C@@]5(C)CC[C@H](NS(=O)(=O)C(F)(F)F)C(C)(C)[C@@H]5CC[C@]43C)[C@@H]2C1 | 44% | 71% |  |  |  |
| CC1(C)[C@@H](O)CC[C@]2(C)[C@H]3C(=O)C=C4[C@@H]5C[C@@](C)(C(=O)NO)CC[C@]5(C)CC[C@@]4(C)[C@]3(C)CC[C@@H]12 |  |  |  | 1.16 µM |  |
| CN(O)C(=O)[C@@]1(C)CC[C@]2(C)CC[C@]3(C)C(=CC(=O)[C@@H]4[C@@]5(C)CC[C@@H](NS(=O)(=O)C(F)(F)F)C(C)(C)[C@@H]5CC[C@]43C)[C@@H]2C1 | 82% | 88% |  |  |  |
| CONC(=O)[C@@]1(C)CC[C@]2(C)CC[C@]3(C)C(=CC(=O)[C@@H]4[C@@]5(C)CC[C@H](O)C(C)(C)[C@@H]5CC[C@]43C)[C@@H]2C1 |  |  | 2.13 µM | 0.929 µM | 0.4 |
| CC1(C)C(=O)CC[C@]2(C)[C@H]3C(=O)C=C4[C@@H]5C[C@@](C)(C(=O)O)CC[C@]5(C)CC[C@@]4(C)[C@]3(C)CC[C@@H]12 |  |  |  | 0.619 µM |  |
| C=CCONC(=O)[C@@]1(C)CC[C@]2(C)CC[C@]3(C)C(=CC(=O)[C@@H]4[C@@]5(C)CC[C@H](OC(C)=O)C(C)(C)[C@@H]5CC[C@]43C)[C@@H]2C1 | 84% | 99% |  |  |  |
| CC(=O)O[C@H]1CC[C@]2(C)[C@H]3C(=O)C=C4[C@@H]5C[C@@](C)(C(=O)NO)CC[C@]5(C)CC[C@@]4(C)[C@]3(C)CC[C@H]2C1(C)C |  |  |  | 0.626 µM |  |
| CO/N=C1\CC[C@]2(C)[C@H]3C(=O)C=C4[C@@H]5C[C@@](C)(C(=O)O)CC[C@]5(C)CC[C@@]4(C)[C@]3(C)CC[C@H]2C1(C)C |  |  |  | 1.51 µM |  |
| CN(O)C(=O)[C@@]1(C)CC[C@]2(C)CC[C@]3(C)C(=CC(=O)[C@@H]4[C@@]5(C)CC[C@H](O)C(C)(C)[C@@H]5CC[C@]43C)[C@@H]2C1 | 7% | 71% |  |  |  |
| CON[C@H]1CC[C@]2(C)[C@H]3C(=O)C=C4[C@@H]5C[C@@](C)(C(=O)N(C)O)CC[C@]5(C)CC[C@@]4(C)[C@]3(C)CC[C@H]2C1(C)C | 30% | 93% |  |  |  |
| CC(=O)N[C@H]1CC[C@]2(C)[C@H]3C(=O)C=C4[C@@H]5C[C@@](C)(C(=O)N(C)O)CC[C@]5(C)CC[C@@]4(C)[C@]3(C)CC[C@H]2C1(C)C | 4% | 72% |  |  |  |
| CON(C)C(=O)[C@@]1(C)CC[C@]2(C)CC[C@]3(C)C(=CC(=O)[C@@H]4[C@@]5(C)CC[C@H](OC(C)=O)C(C)(C)[C@@H]5CC[C@]43C)[C@@H]2C1 | 72% | 95% |  |  |  |
| CC(=O)O[C@H]1CC[C@]2(C)[C@H]3C(=O)C=C4[C@@H]5C[C@@](C)(C(=O)N(O)C(C)(C)C)CC[C@]5(C)CC[C@@]4(C)[C@]3(C)CC[C@H]2C1(C)C | 85% | 86% |  |  |  |

More lines, main results first:

| Activity [1] | Activity [2] | IC50 [3] | IC50 [4] | SMILES | Ratio [5] |
| --- | --- | --- | --- | --- | --- |
| 50% | 99% |  |  | CC1(C)[C@H](NS(=O)(=O)C(F)(F)F)CC[C@]2(C)[C@H]3C(=O)C=C4[C@@H]5C[C@@](C)(C(=O)O)CC[C@]5(C)CC[C@@]4(C)[C@]3(C)CC[C@@H]12 |  |
| 5% | 43% | 0.0049 µM | 0.0619 µM | CON[C@@H]1CC[C@]2(C)[C@H]3C(=O)C=C4[C@@H]5C[C@@](C)(C(=O)O)CC[C@]5(C)CC[C@@]4(C)[C@]3(C)CC[C@H]2C1(C)C |  |
| 22% | 87% |  |  | CC1(C)[C@@H](NS(=O)(=O)C(F)(F)F)CC[C@]2(C)[C@H]3C(=O)C=C4[C@@H]5C[C@@](C)(C(=O)O)CC[C@]5(C)CC[C@@]4(C)[C@]3(C)CC[C@@H]12 |  |
| 2% | 33% | 0.0145 µM | 0.0427 µM | CON[C@H]1CC[C@]2(C)[C@H]3C(=O)C=C4[C@@H]5C[C@@](C)(C(=O)O)CC[C@]5(C)CC[C@@]4(C)[C@]3(C)CC[C@H]2C1(C)C |  |
| 4% | 58% |  |  | CC1(C)[C@@H](NS(C)(=O)=O)CC[C@]2(C)[C@H]3C(=O)C=C4[C@@H]5C[C@@](C)(C(=O)O)CC[C@]5(C)CC[C@@]4(C)[C@]3(C)CC[C@@H]12 |  |
|  |  | 0.458 µM | 0.825 µM | CC(=O)N[C@H]1CC[C@]2(C)[C@H]3C(=O)C=C4[C@@H]5C[C@@](C)(C(=O)O)CC[C@]5(C)CC[C@@]4(C)[C@]3(C)CC[C@H]2C1(C)C |  |
| 4% | 32% |  |  | CC1(C)[C@H](NS(C)(=O)=O)CC[C@]2(C)[C@H]3C(=O)C=C4[C@@H]5C[C@@](C)(C(=O)O)CC[C@]5(C)CC[C@@]4(C)[C@]3(C)CC[C@@H]12 |  |

Reference: ChEMBL document CHEMBL1268844, “Synthesis of novel 3-amino and 29-hydroxamic acid derivatives of glycyrrhetinic acid as selective 11β-hydroxysteroid dehydrogenase 2 inhibitors” (Bioorg Med Chem, 2010)
